We go through eight compounds from ChEMBL document CHEMBL1153493, “The marine natural-derived inhibitors of glycogen synthase kinase-3beta phenylmethylene hydantoins: In vitro and in vivo activities and pharmacophore modeling” (Bioorg Med Chem, 2009).

The target in test [1] is Glycogen synthase kinase-3 beta (Homo sapiens, UniProt P49841). Briefly: Inhibition of recombinant GSK3-beta by ELISA. On the technique in general: ELISA stands for enzyme-linked immunosorbent assay.
In test [2] the test system is Rattus norvegicus. As to the kind of experiment: Antihyperglycemic activity in ip dosed Sprague-Dawley rat assessed as increase liver glycogen. Type of test: functional, organism-based. Summed up: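 Female Sprague Dawley rats, six weeks old, about 200 g. Food and water removed 6 h before a single ip injection of 5, 15 or 25 mg/kg as the sodium salt in PBS pH 7.2, 0.5 mL/rat. PBS vehicle control, n=3 per group. Liver homogenized in 5% TCA, glycogen precipitated with ethanol, measured with anthrone at 620 nm. Mean ± SEM.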

Chain of Glycogen synthase kinase-3 beta (P49841 whole entry): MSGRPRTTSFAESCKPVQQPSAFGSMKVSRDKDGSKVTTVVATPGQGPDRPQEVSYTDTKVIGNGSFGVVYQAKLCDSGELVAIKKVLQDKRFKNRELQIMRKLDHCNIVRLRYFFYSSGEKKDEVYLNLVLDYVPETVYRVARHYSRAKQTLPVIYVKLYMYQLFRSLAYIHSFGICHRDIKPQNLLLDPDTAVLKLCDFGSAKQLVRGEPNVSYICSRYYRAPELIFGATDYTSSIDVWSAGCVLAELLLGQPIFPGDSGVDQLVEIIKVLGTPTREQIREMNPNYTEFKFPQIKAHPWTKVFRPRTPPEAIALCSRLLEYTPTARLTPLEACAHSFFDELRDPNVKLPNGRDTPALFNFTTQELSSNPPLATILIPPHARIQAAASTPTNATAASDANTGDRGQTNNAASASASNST

Take `CSc1ccc(/C=C2\NC(=O)NC2=O)cc1`: the IC50 in test [1] is 6.9 µM. Turning to `CCN(CC)c1ccc(/C=C2\NC(=O)NC2=O)cc1`, in test [1], the IC50 amounted to 4.2 µM. In test [2], the Activity result is “Dose-dependent effect”. In the case of `CCSc1ccc(/C=C2\NC(=O)NC2=O)cc1`, the IC50 in test [1] is 7.8 µM. As to `O=C1NC(=O)/C(=C/c2ccc(-c3cccs3)cc2)N1`, the IC50 in test [1] amounted to 13.5 µM. Consider `O=C1NC(=O)/C(=C/c2ccc(Cl)cc2)N1`, for which, in test [1], the IC50 was determined as 18.2 µM.

As for `O=C1NC(=O)/C(=C/c2ccc(O)cc2)N1` [4-HYDROXYPHENYLMETHYLENE HYDANTOIN], the IC50 in test [1] amounted to 13.7 µM. `O=C1NC(=O)/C(=C/c2ccc(-c3ccsc3)cc2)N1`: the 50% inhibitory concentration (IC50) in test [1] came out at 6.4 µM. For the compound `O[C@]12C=C(c3nccc4c3[nH]c3ccccc34)[C@@H]3CCN(CCCC/C=C\CC1)C[C@@]31C[C@@H]3/C=C\CCCCN3[C@H]12` [MANZAMINE A], the IC50 in test [1] is 12.3 µM.

In general, IC50 refers to the concentration that gives 50% inhibition.
